Source: article PMC6001664 (Chemmedchem, 2018)
Values after ≈ are worked out from the molar mass of the structure shown. Like-named read-outs stand apart in the source and are kept apart here. One block for each molecule: values may come before it.

Assays:
PHD1 [1] = biological target: T1, PHD1 (Homo sapiens, UniProt Q96KS0); test: Biochemical HIF-PH enzyme assay; conditions: for LipE (lipophilic binding efficiency): LipE=pIC50−logD 7.5; for BEI (binding efficiency index): from pIC50 and molecular weight; for dependence of potency (IC50) on Fe^2+ concentration: Fe^2+ varied in reaction buffer (3 μM and 30 μM, Figure 3)
Summary of the method: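 Human HIF-PH hydroxylates Pro564 of a HIF peptide (aa 556–574). The hydroxylated peptide binds europium-labelled recombinant VBC complex, and inhibition is read as lower fluorescence. Iron dependence was tested at 3 and 30 μM Fe²⁺. LipE = pIC50 − logD7.5; BEI derived from pIC50 and corrected molecular weight.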

plasma EPO [2] = test: Plasma EPO in rats after oral dosing; type: in vivo; conditions: 4 h (Figure 7), BAY-908 50 mg kg^−1
[3] = test system: endogenous HIF in recombinant A549 lung carcinoma cell; test: HIF-reporter cell assay; type: cell-based
[4] = logD 7.5 by HPLC retention time correlation; type: physicochemical; conditions: pH 7.5
Summary of the method: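 logD at pH 7.5 was estimated by correlating HPLC retention times with those of reference compounds of known logD7.5.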

Aqueous solubility = type: physicochemical; conditions: water
plasma EPO [5] = test: EPO mRNA / plasma EPO in mice; type: in vivo; conditions: for plasma EPO concentration: 4 h after p.o. dosing of 100 mg kg^−1, baseline ≈120 pg mL^−1
major CYP isoforms = test: CYP profile; type: in vitro ADME
[6] = Pharmacokinetic studies in rats; type: in vivo; conditions: rat; for clearance: blood, iv, 2 mg/kg; for bioavailability as Tylose suspension / Relative bioavailability (Tylose suspension): p.o.; for bioavailability as Tylose suspension: 0.5 % Tylose in water; for Relative bioavailability (Tylose suspension): 0.5 % Tylose in water vs solution
[7] = metabolite of molidustat; cited from earlier work
HIF‐1α in HeLa cells = test: Induction of HIF-1α in HeLa cell cultures; type: cell-based; conditions: human HeLa cell cultures
EPO in HuH cells = test: EPO induction in hepatoma HuH cells; type: cell-based, human
[8] = test system: broad range of targets including 2‐OG‐dependent dioxygenases, metalloenzymes, nuclear hormone receptors and cell surface receptors; test: Lead profiling selectivity panel
[9] = test system: hematocrit and reticulocytes; test: Hematocrit and reticulocytes in mice; type: in vivo
[10] = Elimination of iron via urine in rats; type: in vivo; conditions: oral administration
[11] = cited from earlier work
PHD3 = conditions: salt-free compound; cited from earlier work
PHD1 [12] = biological target: T1, PHD1; conditions: cited from earlier work
[13] = pKa determination by spectrophotometry; type: physicochemical; conditions: aqueous solution
[14] = sodium salt; cited from earlier work
[15] = Homo sapiens, A549, read-out: EC50 HIF-reporter cell assay

T1 sequence (Q96KS0 whole entry, the tested form may be a part): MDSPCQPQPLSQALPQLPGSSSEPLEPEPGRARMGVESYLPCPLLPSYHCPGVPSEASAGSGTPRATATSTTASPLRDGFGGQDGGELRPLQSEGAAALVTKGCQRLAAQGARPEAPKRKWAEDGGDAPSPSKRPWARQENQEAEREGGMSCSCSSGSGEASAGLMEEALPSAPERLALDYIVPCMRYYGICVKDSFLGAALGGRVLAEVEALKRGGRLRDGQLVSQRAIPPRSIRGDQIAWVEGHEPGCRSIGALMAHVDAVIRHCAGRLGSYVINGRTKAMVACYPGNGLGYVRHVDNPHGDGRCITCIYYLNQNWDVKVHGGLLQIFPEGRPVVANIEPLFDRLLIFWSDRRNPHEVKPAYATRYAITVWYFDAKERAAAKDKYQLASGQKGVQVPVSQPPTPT

IC50 (PHD1 [1]): 180 nM
Compound: O=c1c(-c2cccnc2)c[nH]n1-c1cc(N2CCOCC2)ncn1 [Compound 23]

IC50 (PHD1 [1]): 1700 nM
Compound: Cc1ccc(-n2[nH]cc(-c3cccnc3)c2=O)nc1 [Compound 12]

IC50 (PHD1 [1]): 1500 nM
Compound: O=c1c(-c2cccnc2)c[nH]n1-c1cc(N2CCCCC2)ncn1 [Compound 22]

IC50 (PHD1 [1]): > 50000 nM
Compound: COc1c(-c2cccnc2)cnn1-c1ccccn1 [Compound 8]

IC50 (PHD1 [1]): > 50000 nM
Compound: Oc1c(-c2cccnc2)ncnc1-c1ccccn1 [Compound 10]

IC50 (PHD1 [1]): 1100 nM
Compound: O=c1c(-c2cccnc2)c[nH]n1-c1ccc(COCc2ccccc2)cn1 [Compound 27]

IC50 (PHD1 [1]): 500 nM
LipE (lipophilic binding efficiency) (PHD1 [1]): 5.3
BEI (binding efficiency index) (PHD1 [1]): 20.2
EC50 [3, 15]: 4900 nM
chromatographic logD [4]: 1
solubility (Aqueous solubility): 520 µg/mL (≈ 1670 µM)
CYP profile / CYP inhibition (major CYP isoforms): not optimal
clearance [6]: 21.7 mL/min/kg
bioavailability as Tylose suspension [6]: remained unchanged
Relative bioavailability (Tylose suspension) [6]: 97%
Compound: Oc1c(-n2ccnc2)cnn1-c1cc(N2CCCCC2)ncn1 [Compound 44, 4‐(1H‐Imidazol‐1‐yl)‐1‐[6‐(piperidin‐1‐yl)pyrimidin‐4‐yl]‐1H‐pyrazol‐5‐ol]
plasma EPO concentration in rats (plasma EPO [2]): improved
plasma EPO concentration (plasma EPO [5]): ≈ 3000 pg mL^−1
early safety profile (Early safety profile): not optimal

IC50 (PHD1 [1]): 340 nM
Compound: Cc1ccnc(-n2[nH]cc(-c3cccnc3)c2=O)c1 [Compound 11]

CYP profile / CYP inhibition (major CYP isoforms): no relevant CYP inhibition
Compound: O=C(O)[C@H]1O[C@@H](n2cc(-n3ccnn3)c(=O)n2-c2cc(N3CCOCC3)ncn2)[C@H](O)[C@@H](O)[C@@H]1O [Compound 85, 1‐(Beta‐D‐glucopyranuronosyl)‐2‐[6‐(morpholin‐4‐yl)pyrimidin‐4‐yl]‐4‐(1H‐1,2,3‐triazol‐1‐yl)‐1,2‐dihydro‐3H‐pyrazol‐3‐one]
excreted via urine [7]: 85 % of dose

IC50 (PHD1 [1]): 3500 nM
Compound: Cc1nn(-c2ccccn2)c(O)c1-c1cccnc1 [Compound 3]

EC50 (EPO in HuH cells; Homo sapiens, read-out: EC50 EPO mRNA induction): 1900 nM
IC50 (PHD1 [1]): 430 nM
dependence of potency (IC50) on Fe^2+ concentration (PHD1 [1]): only minor changes
LipE (lipophilic binding efficiency) (PHD1 [1]): 5.8
BEI (binding efficiency index) (PHD1 [1]): 26.7
EC50 [3, 15]: 4900 nM
chromatographic logD [4]: 0.6
solubility (Aqueous solubility): < 1 µg/mL
CYP profile / CYP inhibition (major CYP isoforms): clean
clearance [6]: 48.3 mL/min/kg
Relative bioavailability (Tylose suspension) [6]: 26%
Compound: Oc1c(-c2cccnc2)cnn1-c1ccccn1 [Compound 1, 1‐(Pyridin‐2‐yl)‐4‐(pyridin‐3‐yl)‐1H‐pyrazol‐5‐ol]
concentration at which HIF‐1α was detected (HIF‐1α in HeLa cells): > 0.25 µM
increase in EPO concentration in the supernatant compared with baseline (EPO in HuH cells; human hepatoma HuH cells): threefold
plasma EPO concentration in rats (plasma EPO [2]): increased
selectivity profile in lead profiling panel [8]: favorable
plasma EPO concentration (plasma EPO [5]): ≈ 900 pg mL^−1
EPO mRNA and plasma EPO levels / EPO induction (plasma EPO [5]; after i.p. and p.o. administration): increased
hematocrit and reticulocytes [9]: increase
elimination of iron via urine [10]: did not result in any increased elimination of iron via urine

IC50 (PHD1 [1]): 1000 nM
Compound: N#Cc1cncc(-c2cnn(-c3ccccn3)c2O)c1 [Compound 35]

EC50 [3, 15]: ~25000 nM
Compound: CC(=O)N(O)CCCCCNC(=O)CCC(=O)N(O)CCCCCNC(=O)CCC(=O)N(O)CCCCCN [deferoxamine, reference compound]

IC50 (PHD1 [1]): 3200 nM
Compound: Cc1ccc(-c2c[nH]n(-c3ccccn3)c2=O)cn1 [Compound 31]

IC50 (PHD1 [1]): 190 nM
Compound: COc1ccc(-c2c[nH]n(-c3ccccn3)c2=O)cn1 [Compound 33]

IC50 (PHD1 [1]): 100 nM
Compound: N#Cc1ccc(-c2c[nH]n(-c3ccccn3)c2=O)cn1 [Compound 34]

Compound: [Cl][Co][Cl] [cobalt chloride, reference compound]
EC50 ([3]; read-out: EC50 HIF-reporter cell assay, A549 HIFRE2 luciferase reporter): ~50000 nM

IC50 (PHD1 [1]): 1700 nM
Compound: Cc1cncc(-c2cnn(-c3ccccn3)c2O)c1 [Compound 30]

IC50 (PHD1 [1]): 1500 nM
Compound: O=c1c(-c2cccnc2)c[nH]n1-c1cc(CO)ccn1 [Compound 17]

IC50 (PHD1 [1]): 650 nM
EC50 [3, 15]: 5300 nM
Compound: CCOC(=O)c1ccc(-n2[nH]cc(-c3cccnc3)c2=O)nc1 [Compound 25]

IC50 (PHD1 [1]): 790 nM
EC50 [3, 15]: > 20000 nM
Compound: O=c1c(-n2ccnn2)c[nH]n1-c1ccccn1 [Compound 41]

IC50 (PHD1 [1]): 8900 nM
Compound: Cc1cccc(-n2[nH]cc(-c3cccnc3)c2=O)n1 [Compound 13]

IC50 (PHD1 [1]): 880 nM
Compound: COc1cc(-n2[nH]cc(-c3cccnc3)c2=O)ncn1 [Compound 20]

IC50 (PHD1 [1]): 28000 nM
Compound: O=c1c(-c2cnccn2)c[nH]n1-c1ccccn1 [Compound 36]

IC50 (PHD1 [1]): 330 nM
Compound: Cc1cn(-c2c[nH]n(-c3ccccn3)c2=O)nn1 [Compound 42]

dependence of potency (IC50) on Fe^2+ concentration (PHD1 [1]): independent
LipE (lipophilic binding efficiency) (PHD1 [1]): 6.1
BEI (binding efficiency index) (PHD1 [1]): 20.1
pK a [13]: 4.4
EC50 [3, 15]: 8400 nM
chromatographic logD [4]: 0.27
solubility (Aqueous solubility): 140 µg/mL (≈ 445 µM)
CYP profile / CYP inhibition (major CYP isoforms): favorable
clearance [6]: 18.3 mL/min/kg
bioavailability as Tylose suspension [6]: remained unchanged
Relative bioavailability (Tylose suspension) [6]: 102%
Compound: Oc1c(-n2ccnn2)cnn1-c1cc(N2CCOCC2)ncn1 [Compound 45, 1‐[6‐(Morpholin‐4‐yl)pyrimidin‐4‐yl]‐4‐(1H‐1,2,3‐triazol‐1‐yl)‐1H‐pyrazol‐5‐ol]
water uptake ([11]; 20–35 °C, normal pressure, >20 % relative humidity): up to 6 % w/w
IC50 (PHD3): 450 nM
plasma EPO concentration in rats (plasma EPO [2]): Very high EPO induction
change in potency on variation of Fe^2+ concentration (PHD1 [12]; Fe^2+ in the reaction buffer varied by a factor of 30): ≤ 2 fold
IC50 (PHD1 [12]; biochemical assay, PHD1, HCl salt, ref 30 (WO2008067871 A1, example 72)): 490 nM
selectivity profile in lead profiling panel [8]: favorable
plasma EPO concentration (plasma EPO [5]): ≈ 4000 pg mL^−1

IC50 (PHD1 [1]): 7500 nM
Compound: S=c1c(-c2cccnc2)c[nH]n1-c1ccccn1 [Compound 5]

Compound: [Na+].[O-]c1c(-n2ccnn2)cnn1-c1cc(N2CCOCC2)ncn1 [Compound 84, Sodium 1‐[6‐(morpholin‐4‐yl)pyrimidin‐4‐yl]‐4‐(1 H ‐1,2,3‐triazol‐1‐yl)‐1H‐pyrazol‐5‐olate]
water content ([11]; 20–35 °C, normal pressure): < 0.5 % w/w
change of water content ([11]; relative humidity of up to 90 %): < 0.5 % w/w
solubility in water [14]: 28000 µg/mL

IC50 (PHD1 [1]): 150 nM
Compound: O=c1c(-n2cnc(C(F)(F)F)c2)c[nH]n1-c1ccccn1 [Compound 38]

IC50 (PHD1 [1]): 2900 nM
Compound: O=c1c(-c2cccnc2)c[nH]n1-c1cc(COCc2ccccc2)ccn1 [Compound 18]

IC50 (PHD1 [1]): > 50000 nM
Compound: Nc1c(-c2cccnc2)cnn1-c1ccccn1 [Compound 6]

IC50 (PHD1 [1]): 24000 nM
Compound: O=c1c(-c2cccnc2)n[nH]n1-c1ccccn1 [Compound 4]

IC50 (PHD1 [1]): > 50000 nM
Compound: Cn1cc(-c2cccnc2)c(=O)n1-c1ccccn1 [Compound 9]
